# Screening results: PubChem, SRMLSC
# Many of the other results were omitted from the sample, so hits are more common in it than they were.
# HUVEC prolif 384: inhibitors of HUVEC proliferation, primary screen, cell-based, 384-well | CellTiter-Glo luminescence, 72 h; active compounds read low | viability, % at 10 µM (by protocol) | 86,000 compounds, 1.1% hits | AID 648, 2007;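 active = viability at or below 30%; inactive = viability above 30%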;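 note: 100% = median luminescence of DMSO-only cell control wells on each plate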
# HCT116 bCat-KO: primary screen for growth suppressors in beta-catenin knockout HCT116 cells (colon tumor, human). viability, % at 10 µM. 140,000 compounds, 1.5% hits. HCT116 beta-catenin knockout viability, CellTiter-Glo, 60 h; active compounds read low;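 active = viability at or under a set limit, the compound median less 4 SD, cut at about 6% in these data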;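 note: 0% = Hyamine 1622 control at 20 µM and 100% = untreated cell control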
# HCT116 PTEN-null: growth suppression of PTEN-null HCT116, primary screen, cell-based, CellTiter-Glo; HCT116 PTEN-null viability, 60 h; active compounds read low; viability, % at 10 µM; 140,000 compounds, 1.2% hits; AID 827, 2007;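 active = viability at or below a set limit, 4 SD under the median of all tested compounds, cut at about 3.7% in these data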;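 note: PTEN knockout HCT116 line with beta catenin targeted HCT116 as companion control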
# H69AR inhibit: proliferation blockers of H69AR lung cancer cells, primary screen, cell-based, human, 86K library; H69AR lung tumor viability, ATP luminescence, 72 h; active compounds read low; viability, % at 10 µM; 85,000 compounds, 6% hits;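 active = viability at or below 40%; inactive = viability above 40%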;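 note: multidrug resistant small cell line overexpressing MRP-1 efflux transporter; 100% = mean luminescence of untreated control wells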
# Lung fibro prol: antiproliferative effect on LL 47 fibroblasts – human, LL 47 cells, CellTiter-Glo luminescence, primary screen; 85,000 compounds, 1.1% hits; AID 719, 2007; viability, % at 10 µM; LL 47 human lung fibroblast viability, ATP luminescence; active compounds read low;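 active = viability at or below 50% in the single dose screen; inactive = viability above 50%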;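 note: compound exposure lasted 72 h before the ATP readout; 100% = median luminescence of untreated cell-only wells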
#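 Benchmarks: Cell-only wells, no compound | Test system: LL 47 human lung fibroblasts, passage 12 or lower | Input: 1,150 cells/well | Measured by: CellTiter-Glo luminescence measuring cellular ATP | Medium: IMEM, 15% FBS supplement | Schedule: Overnight attachment after seeding, then 72 h compound exposure at 37 °C | Doses: Compound addition at 0.1% DMSO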
# Numbers without * were called inactive; / = not tested or not shown.
SMILES,HUVEC prolif 384,HCT116 bCat-KO,HCT116 PTEN-null,H69AR inhibit,Lung fibro prol
CCCCN(C)C(=O)C1CCN(C/C(C)=C/c2ccccc2)CC1,94,93,89,85,101
c1csc(-c2nnc(-c3ccc(N4CCOCC4)cc3)o2)c1,104,107,103,89,68
CC1CC1C(=O)OCC(=O)NCc1ccccc1Cl (stereo not drawn),82,98,101,29*,94
N#Cc1nc(Cc2cccc3ccccc23)oc1NCCCn1ccnc1,67,86,85,88,85
CCn1c(SCC(=O)Nc2cc(C)on2)nc2sc3c(c2c1=O)CCCC3,78,14,2.3*,7.1*,15*
Brc1ccccc1-c1nnc(SCc2nc3ccccc3s2)o1,/,89,86,/,/
COc1cc(C(=O)Nc2cccc(-c3nc4cc(C)ccc4o3)c2)cc(OC)c1OC,57,76,73,28*,94
CCCSc1nc2c(cnn2-c2ccccc2)c(=O)[nH]1,73,107,103,106,93
N=c1c(S(=O)(=O)c2ccccc2)cc2c(=O)n3ccccc3nc2n1Cc1ccco1,87,7,4,11*,76
C=CCn1c(SCC(=O)Nc2cc(C)on2)nc2sc(C)c(C)c2c1=O,97,78,57,28*,91
CN(C)c1ccc(/C=C/c2cc[n+](C)cc2)cc1,96,8,14,43,101
COc1ccc(OC)c(/C(O)=C/C(=O)C(=O)Nc2cc(C)cc(C)c2)c1,113,82,86,17*,92
Cc1nc(N)sc1-c1csc(Nc2ccccn2)n1,89,94,94,72,93
Cn1c(NC(=O)C(C)(C)Oc2ccc(Cl)cc2)cc(=O)n(C)c1=O,98,96,104,100,96
Cc1ccc(Cn2c(=S)[nH]c3ccc(N4CCOCC4)cc3c2=O)o1,76,85,76,5.8*,46*
COc1cc(C)c(Cl)cc1S(=O)(=O)n1cnc2ccccc21,87,96,103,40*,93
CCOc1ccc(NC(=O)CN2CCN(CC(=O)Nc3ccc(F)cc3)CC2)cc1,98,93,95,30*,89
COCCCNc1ncnc2c1cnn2-c1ccc(C)cc1C,/,98,95,/,/
CCCCSc1nc(SCC(=O)NCc2ccco2)c2c3c(sc2n1)COC(C)(CC)C3 (stereo not drawn),/,76,74,/,/
Cc1ccc(NC(=O)/C=C/c2ccc([N+](=O)[O-])s2)c(C)c1,/,2.6*,1.1*,/,/
N#C/C(=C\c1ccc(OCc2ccccc2)cc1)C(=O)Nc1nc2c(s1)CCN(Cc1ccccc1)C2,13*,50,30,22*,17*
Cc1nc2ccccc2n1C1CC(=O)N(N(C)C)C1=O (stereo not drawn),101,104,106,96,106
COc1ccc(Cl)cc1-c1nc(-c2ccc(NC(=O)c3cccs3)cc2)no1,/,3.3*,2.5*,/,/
CCCCCCc1cc2cc(C(N)=O)c(=N)oc2cc1O,68,84,58,2.0*,101
Cc1nc2ccccc2n1C1CC(=O)N(Cc2ccccc2)C1=O (stereo not drawn),98,96,92,85,101
SMILES,HUVEC prolif 384,HCT116 bCat-KO,HCT116 PTEN-null,H69AR inhibit,Lung fibro prol
COc1cc(OC)c(OC)cc1/C=N/Nc1ncnc2c1[nH]c1ccccc12,/,4.2*,5,/,/
COc1ccc(C(=O)Nc2cc(C)nc3ccccc23)cc1OC,95,87,94,75,93
COc1ccc2c(c1)CCc1c(C(=O)N3CC4(C)CC3CC(C)(C)C4)noc1-2 (stereo not drawn),86,71,76,35*,96
COc1ccccc1C(=O)NNC1=C(C(=O)C(F)(F)F)CCC1,/,6,6,/,/
CCCCOc1ccc(C(=O)Nc2ccc(SC(F)F)cc2)cc1OC,/,101,98,/,/
O=C(N/N=C/c1ccco1)c1cc(-c2ccc3ccccc3c2)n[nH]1,3.7*,48,27,1.8*,76
COc1ccc(-c2cc(-c3cccs3)c(C#N)c(SCC(=O)NCc3ccccc3OC)n2)cc1,45,10,6,11*,49*
CCOC(=O)C(C)Oc1cccc2c(=O)n(CC(=O)NCc3ccc4c(c3)OCO4)ccc12 (stereo not drawn),50,8,7,30*,60
CCOC(=O)c1[nH]c2cc(OC)c(OC)cc2c1NC(=O)c1ccc2c(c1)OCO2,88,102,112,26*,68
N=c1n(CCO)c2ccccc2n1CCOc1ccc(Cl)cc1Cl,2.1*,1.7*,1.6*,20*,58
COc1ccc(Nc2nc(C)cc(=O)[nH]2)c(OC)c1,/,106,113,/,/
CCc1cc(SC#N)cc(CC)c1NC(=O)CCl,/,1.9*,1.6*,/,/
CC(=O)c1cccc(NC(=O)C(Sc2ncnc3ccccc23)c2ccccc2)c1 (stereo not drawn),/,83,68,/,/
Cc1nn(-c2ccccc2)c2c1C(=O)N(c1ccccc1)C(=O)C(C)(C)C2,92,91,91,79,94
Cn1c(=O)c2c(-c3ccccc3)n(C3CCCCC3)cc2n(C)c1=O,105,75,68,37*,86
Cc1sc(NC(=O)CN2CCOCC2)c(C(=O)c2ccccc2)c1C,/,102,86,/,/
O=C(NNC1=C(C(=O)C(F)(F)F)CCC1)c1ccccc1Cl,15*,22,31,51,68
COc1ccc(C2OC34CCCCC3C(C#N)(C#N)C2(C#N)C(=N)O4)cc1 (stereo not drawn),96,93,91,34*,90
O=C(O)c1cc(S(=O)(=O)NCC2CCCO2)ccc1Cl (stereo not drawn),113,96,81,95,104
CC(=O)Nc1ccccc1NC(=O)CN(C)S(=O)(=O)c1ccc(C)cc1,100,92,97,99,108
Cc1cccc(N2CCN(C(=O)Cc3cn(C)c4ccccc34)CC2)c1C,71,29,26,18*,89
Cc1ccc(C(C)C)c(OCCN2C(=O)NC(C)(C)C2=O)c1,98,93,92,98,106
Cc1ccc(N=C(NOCc2ccc(Cl)cc2Cl)c2nonc2N)c(C)c1,92,42,54,66,83
CCCCn1c(SC(C)C(=O)c2ccc(OC)cc2)nc2cc(S(N)(=O)=O)ccc21 (stereo not drawn),102,75,58,33*,98
CO/N=C/NC(=O)c1c(OC)ccnc1Oc1ccccc1,/,92,85,/,/
CC(=O)OCCSc1c(-c2ccccc2)c2cc(Cl)ccc2[nH]c1=O,/,80,78,/,/
CC1=CC(=O)c2ccccc2C1=O,/,44,41,/,/
COc1cccc(NC(=O)CCc2nc(-c3ccccc3F)no2)c1,82,104,109,89,100
Nc1nc(CN2CCCCCC2)nc(Nc2ccccc2)n1,112,64,63,77,106
CC(C)NNC(=O)c1ccncc1,/,99,99,/,/
